Assay results from ChEMBL document CHEMBL1121982 (J Med Chem, 1982).

Key:
Mu-type opioid receptor [1] = target: T1, Mu-type opioid receptor (Rattus norvegicus, UniProt P33535); test: Inhibition of binding of [3H]naloxone to Opioid receptor mu 1 in the rat brain homogenate; type: tissue-based
Mu-type opioid receptor [2] = target: T1, Mu-type opioid receptor; test: Inhibition of [3H]-naloxone binding to mu receptor in rat brain homogenate; type: tissue-based
[3] = target: Mu-type opioid receptor (Cavia porcellus) (UniProt P97266); test: Sensitivity to naloxone against mu receptor in guinea pig ileum assay; type: functional, tissue-based
Summary of the method: (§1)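 Ke for naloxone as antagonist in the isolated tissue assay. It was derived from the ratio of agonist IC50 values measured with and without a fixed naloxone concentration.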

[4] = target: T2, Delta-type opioid receptor (Rattus norvegicus, UniProt P33533); test: Inhibition of [3H][D-Ala2,D-Leu5]enkephalin binding to Opioid receptor delta 1 in the rat brain homogenate; type: tissue-based
[5] = target: T2, Delta-type opioid receptor; test: Inhibition of binding of [3H][D-Ala2,D-Leu5]enkephalin to Opioid receptor delta 1 in the rat brain homogenate; type: tissue-based
[6] = target: Delta-type opioid receptor (Mus musculus) (UniProt P32300); test: […] in mouse vas deferens assay for Opioid receptor delta 1; type: functional; summary of the method: as §1
[7] = target: Delta-type opioid receptor (Mus musculus) (UniProt P32300); test: (§2) Ki ratio measured as the inhibitory effect against delta/mu receptor.
[8] = target: Delta-type opioid receptor (Mus musculus) (UniProt P32300); test: IC50 ratio measured as the inhibitory potencies of MVD/GPI.
Mu-type opioid receptor [9] = target: T3, Mu-type opioid receptor (Cavia porcellus, UniProt P97266); test: Inhibitory potency against Opioid receptor mu 1 in the guinea pig ileum assay; type: functional, tissue-based
Summary of the method: (§3)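 Guinea pig ileum bioassay. Twitch-height reduction at several doses gave log dose-response curves.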

[10] = target: Mu-type opioid receptor (Cavia porcellus) (UniProt P97266); test: Sensitivity to naloxone against Opioid receptor mu 1 in the guinea pig ileum assay; type: functional, tissue-based; summary of the method: as §1
[11] = IC50 ratio measured as inhibitory potencies in mouse vas deferens and guinea pig ileum assays; type: functional
Mu-type opioid receptor [12] = target: Mu-type opioid receptor (Mus musculus, UniProt P42866); test: Inhibitory potency against Opioid receptor mu 1 in mouse vas deferens assay; type: functional, tissue-based
Summary of the method: (§4)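 Vasa deferentia were taken from adult male Swiss Webster albino mice (30-50 g) killed by cervical dislocation. Fat, connective tissue and the blood vessel were removed and semen was expressed. Contractions were recorded with a force transducer, and twitch-height reduction at several doses gave log dose-response curves.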

[13] = target: T4, Delta-type opioid receptor (Mus musculus, UniProt P32300); test: Inhibitory potency against Opioid receptor delta 1 in mouse vas deferens assay; type: functional, tissue-based; summary of the method: as §4
[14] = target: T4, Delta-type opioid receptor; test: Inhibitory potency against Opioid receptor delta 1 in the mouse vas deferens assay; type: functional, tissue-based; summary of the method: as §4
[15] = target: Delta-type opioid receptor (Rattus norvegicus) (UniProt P33533); test: as §2
Mu-type opioid receptor [16] = target: T3, Mu-type opioid receptor; test: Inhibitory potency against mu receptor in guinea pig ileum assay; type: functional, tissue-based; summary of the method: as §3
[17] = Ki ratio measured as inhibitory effect against delta and mu opioid receptors
[18] = target: T2, Delta-type opioid receptor; test: Inhibition of binding of [3H][D-Ala2,D-Leu5]enkephalin to delta receptor in the rat brain homogenate; type: tissue-based
Mu-type opioid receptor [19] = target: T1, Mu-type opioid receptor; test: Inhibition of [3H]naloxone binding to Opioid receptor mu 1 in rat brain homogenate; type: tissue-based

T1 sequence (P33535 whole entry): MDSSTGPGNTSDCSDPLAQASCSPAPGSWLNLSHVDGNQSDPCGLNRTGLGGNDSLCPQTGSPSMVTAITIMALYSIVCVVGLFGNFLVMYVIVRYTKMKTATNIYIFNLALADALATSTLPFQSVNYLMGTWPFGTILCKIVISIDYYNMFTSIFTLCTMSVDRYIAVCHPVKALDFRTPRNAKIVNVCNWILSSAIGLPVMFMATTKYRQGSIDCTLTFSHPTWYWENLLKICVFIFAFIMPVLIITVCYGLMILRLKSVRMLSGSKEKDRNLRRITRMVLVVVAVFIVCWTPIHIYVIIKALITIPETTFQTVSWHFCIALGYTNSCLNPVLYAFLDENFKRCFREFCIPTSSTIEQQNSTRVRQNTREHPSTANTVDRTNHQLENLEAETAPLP
T3 sequence (P97266 whole entry): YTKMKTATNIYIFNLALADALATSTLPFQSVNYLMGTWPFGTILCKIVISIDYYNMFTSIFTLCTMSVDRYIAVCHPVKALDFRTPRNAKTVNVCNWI
Sequence of Mu-type opioid receptor (Cavia porcellus) (P97266 whole entry): as above
Sequence of Delta-type opioid receptor (Mus musculus) (P32300 whole entry): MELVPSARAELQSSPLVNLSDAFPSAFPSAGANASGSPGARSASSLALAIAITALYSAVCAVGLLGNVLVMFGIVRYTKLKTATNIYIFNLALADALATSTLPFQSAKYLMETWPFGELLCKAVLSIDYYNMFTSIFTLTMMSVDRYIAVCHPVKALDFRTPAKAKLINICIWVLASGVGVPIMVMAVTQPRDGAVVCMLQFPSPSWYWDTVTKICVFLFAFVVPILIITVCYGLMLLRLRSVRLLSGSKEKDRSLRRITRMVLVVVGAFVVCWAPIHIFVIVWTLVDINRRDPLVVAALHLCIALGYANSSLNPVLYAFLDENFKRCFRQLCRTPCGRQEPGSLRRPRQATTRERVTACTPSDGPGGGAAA
T4 sequence (P32300 whole entry): as above
Sequence of Delta-type opioid receptor (Rattus norvegicus) (P33533 whole entry): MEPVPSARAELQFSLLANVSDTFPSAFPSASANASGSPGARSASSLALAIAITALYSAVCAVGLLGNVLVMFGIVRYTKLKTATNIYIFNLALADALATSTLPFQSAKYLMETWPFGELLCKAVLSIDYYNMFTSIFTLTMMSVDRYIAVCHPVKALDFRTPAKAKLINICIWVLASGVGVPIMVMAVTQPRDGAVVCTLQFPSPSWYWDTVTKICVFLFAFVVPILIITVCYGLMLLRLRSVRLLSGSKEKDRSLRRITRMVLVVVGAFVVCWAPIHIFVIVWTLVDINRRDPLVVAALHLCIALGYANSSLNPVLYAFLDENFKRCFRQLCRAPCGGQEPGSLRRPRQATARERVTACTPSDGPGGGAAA
T2 sequence (P33533 whole entry): as above
Sequence of Mu-type opioid receptor (Mus musculus, UniProt P42866) (P42866 whole entry): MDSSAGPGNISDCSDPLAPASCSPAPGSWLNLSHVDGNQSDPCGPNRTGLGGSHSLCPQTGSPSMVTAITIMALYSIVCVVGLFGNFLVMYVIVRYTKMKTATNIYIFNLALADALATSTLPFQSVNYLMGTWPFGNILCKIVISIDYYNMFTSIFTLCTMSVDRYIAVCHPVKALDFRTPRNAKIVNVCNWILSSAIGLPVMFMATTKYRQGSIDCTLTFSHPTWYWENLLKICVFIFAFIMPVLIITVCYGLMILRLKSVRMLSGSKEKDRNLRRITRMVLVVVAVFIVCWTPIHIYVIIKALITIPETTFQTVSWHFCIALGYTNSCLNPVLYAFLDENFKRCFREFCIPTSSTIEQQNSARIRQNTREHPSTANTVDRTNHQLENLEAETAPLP

| Compound | Ki (Mu-type opioid receptor [1]) [nM] | Ki [4] [nM] | IC50 [5] [nM] | Ke [6] [nM] | IC50 (Mu-type opioid receptor [9]) [nM] | Ke [10] [nM] | Ratio [11] | IC50 (Mu-type opioid receptor [1]) [nM] | IC50 [14] [nM] | Ratio [17] | also measured |
| --- | --- | --- | --- | --- | --- | --- | --- | --- | --- | --- | --- |
| CC(C)C[C@@H]1NC(=O)[C@H](Cc2ccccc2)NC(=O)CNC(=O)[C@H](NC(=O)[C@@H](N)Cc2ccc(O)cc2)CCCNC1=O | 31.4 | 100 | 221 | 0.216 | 48 |  |  |  |  |  | IC50 (Mu-type opioid receptor [2]): 56.6 nM; Ke [3]: 0.671 nM; Ratio [7]: 3.18; Ratio [8]: 9.9 |
| CN1CC[C@]23CCCC[C@H]2[C@H]1Cc1ccc(O)cc13 [LEVORPHANOL] |  |  |  | 0.587 | 17 | 0.127 | 16.4 |  |  |  | IC50 (Mu-type opioid receptor [12]): 278 nM |
| CC(C)C[C@@H]1NC(=O)[C@H](Cc2ccccc2)NC(=O)CNC(=O)[C@H](NC(=O)[C@@H](N)Cc2ccc(O)cc2)CCCCNC1=O | 12.4 | 14.6 | 32.2 | 0.36 | 4.8 | 0.416 |  | 22.4 |  |  | IC50 [13]: 141 nM; Ratio [7]: 1.18; Ratio [8]: 29.4 |
| CC(=O)O.CCC[C@@H](NC(=O)[C@@H](N)Cc1ccc(O)cc1)C(=O)NCC(=O)N[C@@H](Cc1ccccc1)C(=O)N[C@@H](CC(C)C)C(N)=O | 3.27 | 3.1 | 6.81 | 3.52 | 23.2 | 0.227 | 0.905 | 5.89 | 21 |  | Ratio [15]: 0.95 |
| CC(C)C[C@H](NC(=O)[C@H](Cc1ccccc1)NC(=O)CNC(=O)[C@@H](C)NC(=O)[C@@H](N)Cc1ccc(O)cc1)C(N)=O |  |  |  | 2.36 |  | 0.401 |  |  | 8.26 |  | IC50 (Mu-type opioid receptor [16]): 7.63 nM |
| CC(=O)O.N[C@@H](Cc1ccc(O)cc1)C(=O)N[C@@H]1CCCCNC(=O)[C@H](Cc2ccccc2)NC(=O)CNC1=O | 3.1 |  | 98.3 | 0.606 | 7.09 | 0.875 | 4.77 | 5.58 | 33.8 | 14.4 | Ki [5]: 44.7 nM |
| CC(C)C[C@@H]1NC(=O)[C@@H](Cc2ccccc2)NC(=O)CNC(=O)[C@H](NC(=O)[C@@H](N)Cc2ccc(O)cc2)CCNC1=O |  |  |  | 0.576 |  | 0.122 |  |  |  | 8.33 |  |
| CC(=O)O.CC(C)C[C@@H]1NC(=O)[C@H](Cc2ccccc2)NC(=O)CNC(=O)[C@H](NC(=O)[C@@H](N)Cc2ccc(O)cc2)CNC1=O |  | 53.6 |  | 0.387 | 23.4 | 0.275 | 3.12 | 95.8 | 73.1 | 1.01 | IC50 [18]: 118 nM; Ki (Mu-type opioid receptor [19]): 53.2 nM |
| CC(C)C[C@@H]1NC(=O)[C@H](Cc2ccccc2)NC(=O)CNC(=O)[C@H](NC(=O)[C@@H](N)Cc2ccc(O)cc2)CCNC1=O | 13.8 | 115 | 253 |  | 14.1 |  |  | 24.9 | 81.4 |  |  |
| CC(=O)O.CC(C)C[C@H]1NC(=O)[C@H](Cc2ccccc2)NC(=O)CNC(=O)[C@H](NC(=O)[C@@H](N)Cc2ccc(O)cc2)CCCCNC1=O | 4.73 | 21.7 | 47.8 | 2.37 | 2.39 | 0.553 | 7.32 | 8.51 | 17.5 | 4.59 |  |
| CC(=O)O.CC[C@@H](NC(=O)[C@@H](N)Cc1ccc(O)cc1)C(=O)NCC(=O)N[C@@H](Cc1ccccc1)C(=O)N[C@@H](CC(C)C)C(N)=O | 5.61 | 4.06 | 8.94 | 1.5 | 28.7 | 0.181 | 1.59 | 10.1 |  |  | IC50 [13]: 45.6 nM; Ratio [15]: 0.72 |
| CC(=O)O.CCCC[C@@H](NC(=O)[C@@H](N)Cc1ccc(O)cc1)C(=O)NCC(=O)N[C@@H](Cc1ccccc1)C(=O)N[C@@H](CC(C)C)C(N)=O | 2.27 | 4.35 | 9.57 | 3.19 | 24.6 | 0.729 | 1.02 | 4.08 | 25.2 |  | Ratio [15]: 1.92 |
| CC(=O)O.CC(C)C[C@@H]1NC(=O)[C@H](Cc2ccccc2)NC(=O)CNC(=O)[C@H](NC(=O)[C@@H](N)Cc2ccc(O)cc2)CCNC1=O |  |  |  |  |  |  | 5.77 |  |  |  |  |
